Test results reported in ChEMBL document CHEMBL4706607, “Anti-tubercular profile of new selenium-menadione conjugates against Mycobacterium tuberculosis H37Rv (ATCC 27294) strain and multidrug-resistant clinical isolates” (Eur J Med Chem, 2021).
In brackets after ≈: the same amount, converted by molar mass.

Tests used:
[1] = test system: Mycobacterium tuberculosis; experiment: Antimycobacterial activity against multidrug resistance Mycobacterium tuberculosis CDCT-27 clinical isolates assessed as reduction in bacterial growth by resazurin reduction microplate assay; assay type: functional
Summary of the method: (§1)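 REMA in Middlebrook 7H9 broth with 10% ADC. Compounds dissolved at 1 mg/mL in DMSO and diluted to 50 μg/mL in broth containing 5% DMSO. Ten-point two-fold dilutions gave 25.0 to 0.05 μg/mL. Growth and sterility controls on each plate. MIC was the lowest concentration preventing the blue-to-pink change.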

[2] = test system: Mycobacterium tuberculosis; experiment: Antimycobacterial activity against multidrug resistance Mycobacterium tuberculosis CDCT-16 clinical isolates assessed as reduction in bacterial growth by resazurin reduction microplate assay; assay type: functional; summary of the method: as §1

CC1=C(C[Se]C(=O)c2ccc(C)cc2)C(=O)c2ccccc2C1=O
MIC [1]: > 10 µM
MIC [2]: > 10 µM

CC1=C(C[Se]C(=O)c2ccc(Cl)cc2)C(=O)c2ccccc2C1=O
MIC [1]: > 10 µM
MIC [2]: > 10 µM

COc1ccc(C(=O)[Se]CC2=C(C)C(=O)c3ccccc3C2=O)cc1
MIC [1]: > 10 µM
MIC [2]: > 10 µM

CCCC(C)C(=O)[Se]CC1=C(C)C(=O)c2ccccc2C1=O (stereo not given)
MIC [1]: > 10 µM
MIC [2]: > 10 µM

CCCCC(=O)[Se]CC1=C(C)C(=O)c2ccccc2C1=O
MIC [1]: > 10 µM
MIC [2]: > 10 µM

CC1=C(C[Se]C(=O)c2ccccc2C)C(=O)c2ccccc2C1=O
MIC [1]: 3.1 µM (≈ 1.19 µg/mL)
MIC [2]: 3.1 µM (≈ 1.19 µg/mL)

CC1=C(C[Se]C(=O)c2ccccc2)C(=O)c2ccccc2C1=O
MIC [1]: 0.8 µM (≈ 0.295 µg/mL)
MIC [2]: 0.8 µM (≈ 0.295 µg/mL)

CCc1ccc(C(=O)[Se]CC2=C(C)C(=O)c3ccccc3C2=O)cc1
MIC [1]: > 10 µM
MIC [2]: > 10 µM

CC1=C(C[Se]C(=O)c2ccc(F)cc2)C(=O)c2ccccc2C1=O
MIC [1]: 3.1 µM (≈ 1.2 µg/mL)
MIC [2]: 0.8 µM (≈ 0.31 µg/mL)

NNC(=O)c1ccncc1 [ISONIAZID]
MIC [1]: 25 µM (≈ 3.43 µg/mL)
MIC [2]: 100 µM (≈ 13.7 µg/mL)
